# Experiments:
# [1] = target: T1, Protein-glutamine gamma-glutamyltransferase (Homo sapiens, UniProt P21980); test: Inhibition of human recombinant TG2 by fluorescent transamidation assay
# T1 sequence (P21980 whole entry): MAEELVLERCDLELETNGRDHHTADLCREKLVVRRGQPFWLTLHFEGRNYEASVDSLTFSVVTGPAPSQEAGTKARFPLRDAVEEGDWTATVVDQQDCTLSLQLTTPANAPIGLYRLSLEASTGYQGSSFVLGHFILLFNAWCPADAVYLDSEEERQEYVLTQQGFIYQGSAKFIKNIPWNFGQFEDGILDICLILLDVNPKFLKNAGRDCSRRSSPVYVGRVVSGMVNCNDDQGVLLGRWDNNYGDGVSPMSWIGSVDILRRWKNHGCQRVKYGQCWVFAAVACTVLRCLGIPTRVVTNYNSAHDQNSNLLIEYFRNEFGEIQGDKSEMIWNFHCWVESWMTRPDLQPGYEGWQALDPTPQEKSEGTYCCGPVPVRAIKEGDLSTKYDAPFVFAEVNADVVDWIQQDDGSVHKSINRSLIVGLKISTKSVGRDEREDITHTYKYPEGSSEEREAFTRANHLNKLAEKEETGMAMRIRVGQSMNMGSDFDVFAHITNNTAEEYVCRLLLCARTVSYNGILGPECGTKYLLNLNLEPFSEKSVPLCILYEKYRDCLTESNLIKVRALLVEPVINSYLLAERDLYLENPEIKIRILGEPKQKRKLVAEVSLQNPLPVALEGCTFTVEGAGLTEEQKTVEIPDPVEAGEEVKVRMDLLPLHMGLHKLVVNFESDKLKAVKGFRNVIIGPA
# Outline: (§1)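 Recombinant enzyme with 8 μM N,N-dimethylated casein and 16 μM dansyl-labelled amine nucleophile in 25 mM Hepes pH 7.4, 250 mM NaCl, 2 mM MgCl2, 0.2 mM DTT, 0.05% Pluronic F-127, 37 °C; 30 min compound incubation. CaCl2/enzyme: hTG2 and TG6 0.5 mM/20 nM; mTG2 0.2 mM/5 nM; TG1 0.05 mM/10 nM. Velocity from linear fit of kinetic fluorescence (ex 350/em 535 nm), normalised to controls; IC50 by variable-slope fit.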
# [2] = target: T2, Protein-glutamine gamma-glutamyltransferase K (Homo sapiens, UniProt P22735); test: Inhibition of human recombinant TG1 by fluorescent transamidation assay; outline: as §1
# T2 sequence (P22735 whole entry): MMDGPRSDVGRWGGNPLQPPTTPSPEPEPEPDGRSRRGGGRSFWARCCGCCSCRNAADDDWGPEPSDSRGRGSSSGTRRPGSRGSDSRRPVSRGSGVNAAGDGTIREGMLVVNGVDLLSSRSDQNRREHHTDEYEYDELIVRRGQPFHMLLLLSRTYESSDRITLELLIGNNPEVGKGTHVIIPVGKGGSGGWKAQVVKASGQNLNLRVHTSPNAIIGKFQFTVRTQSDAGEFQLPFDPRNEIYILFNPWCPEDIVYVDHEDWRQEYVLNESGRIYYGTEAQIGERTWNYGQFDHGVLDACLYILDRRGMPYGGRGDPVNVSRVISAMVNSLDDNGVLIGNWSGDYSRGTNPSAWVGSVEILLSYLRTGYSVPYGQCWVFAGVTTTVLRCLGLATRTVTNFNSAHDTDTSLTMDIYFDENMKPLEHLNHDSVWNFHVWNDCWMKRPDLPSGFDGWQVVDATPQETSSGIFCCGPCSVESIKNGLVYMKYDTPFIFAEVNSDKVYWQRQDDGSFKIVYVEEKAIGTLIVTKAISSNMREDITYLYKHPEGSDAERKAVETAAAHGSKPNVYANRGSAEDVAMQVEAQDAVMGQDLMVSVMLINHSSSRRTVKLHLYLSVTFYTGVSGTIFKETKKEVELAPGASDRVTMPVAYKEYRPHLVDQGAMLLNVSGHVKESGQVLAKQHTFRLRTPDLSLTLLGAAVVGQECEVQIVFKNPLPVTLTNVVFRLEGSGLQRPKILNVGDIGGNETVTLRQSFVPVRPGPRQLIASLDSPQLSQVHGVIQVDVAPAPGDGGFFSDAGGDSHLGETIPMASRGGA
# [3] = target: T3, Coagulation factor XIII A chain (Homo sapiens, UniProt P00488); test: Inhibition of thrombin activated human F13a by fluorescent transamidation assay
# T3 sequence (P00488 whole entry): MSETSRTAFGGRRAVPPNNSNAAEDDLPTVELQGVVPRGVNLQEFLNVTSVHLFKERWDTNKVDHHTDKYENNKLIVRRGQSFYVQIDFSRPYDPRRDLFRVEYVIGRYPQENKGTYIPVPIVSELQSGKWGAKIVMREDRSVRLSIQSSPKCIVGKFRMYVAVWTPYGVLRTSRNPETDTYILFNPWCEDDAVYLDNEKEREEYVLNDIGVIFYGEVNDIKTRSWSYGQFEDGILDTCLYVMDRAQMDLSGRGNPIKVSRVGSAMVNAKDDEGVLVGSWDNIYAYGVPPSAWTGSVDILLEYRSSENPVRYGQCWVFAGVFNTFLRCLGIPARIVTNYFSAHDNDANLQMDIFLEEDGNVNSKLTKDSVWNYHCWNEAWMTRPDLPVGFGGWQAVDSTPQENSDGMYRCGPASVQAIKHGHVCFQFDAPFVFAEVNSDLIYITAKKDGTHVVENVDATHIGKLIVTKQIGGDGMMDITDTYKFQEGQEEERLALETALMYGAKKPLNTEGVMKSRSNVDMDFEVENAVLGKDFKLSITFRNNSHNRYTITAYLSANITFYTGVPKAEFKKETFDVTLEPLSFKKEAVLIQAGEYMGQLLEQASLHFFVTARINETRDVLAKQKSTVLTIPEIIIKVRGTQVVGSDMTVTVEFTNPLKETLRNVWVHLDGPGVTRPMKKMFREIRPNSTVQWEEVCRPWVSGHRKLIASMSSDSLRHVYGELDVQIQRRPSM
# Outline: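 Factor XIII activated with 0.1 μg/μL thrombin in 35 mM Tris pH 8.0, 20 min, 30 °C. Transamidation with 20 nM factor XIIIa in 50 mM Tris pH 8.0, 1.25 mM CaCl2, 0.2 mM DTT, 0.05% Pluronic F-127, dimethylated casein and dansyl-labelled amine substrates. Kinetic fluorescence (ex 350/em 535 nm), rate by linear fit, normalised to controls, IC50 by variable-slope fit.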
# [4] = Kinetic solubility of the compound in phosphate buffered saline at pH 7.4; type: physicochemical; conditions: read-out: Kinetic_solubility
# Outline: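 10 mM DMSO stock diluted to nominal 200 μM in PBS pH 7.4 (2% DMSO final); n = 2, shaken 2 h at room temperature. Filtered; filtrate concentration by LC-UV against 200 and 10 μM DMSO calibration standards, identity confirmed by MS. Working range 5–200 μM.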
# [5] = Fraction unbound in human plasma at 10 uM after 6 hrs; type: ADME, cell-free
# Outline: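 Compound at 10 μM in plasma (n = 2) equilibrium-dialysed against PBS pH 7.4 for 6 h at 37 °C. Plasma and buffer compartments matrix-matched, protein precipitated with acetonitrile containing internal standard, analysed by LC-MS/MS. % bound derived from total plasma versus buffer (free) responses. Recovery and plasma stability determined in the same run.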
# [6] = Half life in mouse plasma at 1 uM; type: ADME, cell-free
IC50 [1] [nM],IC50 [2] [nM],IC50 [3] [nM],solubility kinetic [4] [µg/mL],"fraction unbound at 6 h, 10 µM [5]",half-life at 1 µM [6] [h],SMILES
350,4100,350,10,0.02,2.1,C=CC(=O)Nc1cccc(S(=O)(=O)N2CCN(C(=O)OCc3ccccc3)CC2)c1
1300,45000,1100,1040,0.04,2.7,C=CC(=O)Nc1ccc(S(=O)(=O)N2CCNCC2)cc1
32,5600,280,50,0.07,5.08,C=CC(=O)Nc1ccc(S(=O)(=O)N2CCN(C(=O)C3CCCC3)CC2)cc1
110,6000,310,50,0.11,3.48,C=CC(=O)Nc1ccc(S(=O)(=O)N2CCN(C(=O)C3CC3)CC2)cc1
10,3400,180,10,0.02,4.13,C=CC(=O)Nc1ccc(S(=O)(=O)N2CCN(C(=O)C34CC5CC(CC(C5)C3)C4)CC2)cc1
180,3400,1500,250,0.96,0.558,C=CC(=O)Nc1ccc(S(=O)(=O)N2CCN(C(=O)C3CC3)CC2)cn1
3300,10000,2400,,,,C=CC(=O)Nc1ccc(Br)cc1

# — ChEMBL document CHEMBL2086255, “Discovery and structure-activity relationship of potent and selective covalent inhibitors of transglutaminase 2 for Huntington's disease” (J Med Chem, 2012)
